# Results reported in ChEMBL document CHEMBL1158586, “Hypopigmentary action of dihydropyranocoumarin D2, a decursin derivative, as a MITF-degrading agent” (J Nat Prod, 2010).
# Activity calls are given as the source filed them. The calls are words filed in the database; no cut-off is given here.
# How the values were obtained:
# Mel-Ab [1] = test: Reduction of MITF level in 24 hrs serum starved mouse Mel-Ab cells at 50 uM measured after 24 to 72 mins by Western blot analysis; format: functional; settings: in the assay text read “24 to 72 hrs” for “24 to 72 mins”
# Procedure, shortened: (§1)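 Mel-Ab cells cultured 24–72 h with 50 µM. Whole-cell lysates (10 µg protein/lane) analysed by Western blot for MITF and tyrosinase, with actin as loading control.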
# Mel-Ab [2] = test: Inhibition of melanin synthesis in mouse Mel-Ab cells assessed as in melanin content after 4 hrs by ELISA; format: functional, cell-based; settings: in the assay text read “4 days” for “4 hrs”
# Procedure, shortened: (§2)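 Mel-Ab melanocytes in TPA/CT-supplemented DMEM given 1–100 µM for four days. Cells photographed under phase contrast. Pellets then dissolved in 1 N NaOH, 100 °C, 30 min, spun 16000g for 20 min, supernatant OD read at 400 nm. Mean ± SD of three replicate experiments, compared with untreated control.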
# Mel-Ab [3] = test: Reduction of MITF level in 24 hrs serum starved mouse Mel-Ab cells […] measured after 3 hrs followed by MG132 proteasome inhibitor for 1 hr by Western blot analysis; format: functional
# Procedure, shortened: (§3)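 After serum starvation, Mel-Ab cells pretreated 1 h with 25 µg/mL cycloheximide, then 1 h with 25 µM MG132 and/or 100 µM chloroquine, then 3 h with 50 µM compound. MITF detected by Western blot of whole-cell lysates.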
# Mel-Ab [4] = test: Reduction of MITF level in 24 hrs serum starved mouse Mel-Ab cells at 25 ug/ml measured after 3 hrs followed by MG132/chloroquine for 1 hr by Western blot analysis; format: functional; settings: 50 uM, in the assay text read “50 uM” for “25 ug/ml”; procedure, shortened: as §3
# [5] = target: T1, Tyrosinase (Mus musculus) (UniProt P11344); test: Inhibition of tyrosinase activity in mouse Mel-Ab cells assessed as inhibition of melanogenesis at 1 to 100 uM by ELISA
# T1 sequence (whole entry): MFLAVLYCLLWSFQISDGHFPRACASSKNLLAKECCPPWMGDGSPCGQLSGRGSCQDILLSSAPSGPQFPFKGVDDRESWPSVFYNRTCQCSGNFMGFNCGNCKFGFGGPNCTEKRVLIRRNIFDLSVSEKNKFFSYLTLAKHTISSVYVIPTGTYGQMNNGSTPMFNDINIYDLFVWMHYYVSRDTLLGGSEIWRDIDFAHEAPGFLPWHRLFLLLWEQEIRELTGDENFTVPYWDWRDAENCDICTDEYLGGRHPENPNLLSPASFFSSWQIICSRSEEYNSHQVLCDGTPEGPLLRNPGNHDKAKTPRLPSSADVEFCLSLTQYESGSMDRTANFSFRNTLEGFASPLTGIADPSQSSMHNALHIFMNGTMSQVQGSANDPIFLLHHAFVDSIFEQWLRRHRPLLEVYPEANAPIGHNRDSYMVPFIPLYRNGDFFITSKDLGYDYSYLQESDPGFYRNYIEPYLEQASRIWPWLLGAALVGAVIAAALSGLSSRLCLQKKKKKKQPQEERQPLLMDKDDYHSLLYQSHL
# Mel-Ab [6] = test: Inhibition of melanin synthesis in mouse Mel-Ab cells assessed as reduction in melanin synthesis at 1 to 100 uM after 4 hrs by phase-contrast microscopy; format: functional, cell-based; settings: in the assay text read “4 days” for “4 hrs”; procedure, shortened: as §2
# [7] = Inhibition of melanin synthesis in mouse Mel-Ab cells assessed as reduction in melanin synthesis at 50 uM after 4 hrs by phase-contrast microscopy in presence of PD-98059 ERK pathway inhibitor; format: functional, cell-based; settings: in the assay text read “4 days” for “4 hrs”
# Procedure, shortened: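 Mel-Ab cells pretreated 1 h with 20 µM PD98059, then cultured four days with 50 µM compound. Phase-contrast photography, then melanin read as OD 400 nm after dissolving pellets in 1 N NaOH at 100 °C. Triplicate determinations, mean ± SD.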
# Mel-Ab [8] = test: Reduction of MITF level in 24 hrs serum starved mouse Mel-Ab cells […] measured after 3 hrs followed by chloroquine lysosomal proteolysis inhibitor for 1 hr by Western blot analysis; format: functional; procedure, shortened: as §3
# Mel-Ab [9] = test: Reduction of tyrosinase protein level in 24 hrs serum starved mouse Mel-Ab cells at 50 uM measured after 24 to 72 mins by Western blot analysis; format: functional; settings: in the assay text read “24 to 72 hrs” for “24 to 72 mins”; procedure, shortened: as §1
# Mel-Ab [10] = test: Reduction of MITF level in 24 hrs serum starved mouse Mel-Ab cells at 50 uM measured after 3 hrs by Western blot analysis in presence of PD-98059
# [11] = target: T2, Microphthalmia-associated transcription factor (Mus musculus) (UniProt Q08874); test: Down regulation of MITF activity in 24 hrs serum starved mouse Mel-Ab cells at 50 uM measured after 60 to 360 mins by Western blot analysis; format: cell-based
# T2 sequence (whole entry): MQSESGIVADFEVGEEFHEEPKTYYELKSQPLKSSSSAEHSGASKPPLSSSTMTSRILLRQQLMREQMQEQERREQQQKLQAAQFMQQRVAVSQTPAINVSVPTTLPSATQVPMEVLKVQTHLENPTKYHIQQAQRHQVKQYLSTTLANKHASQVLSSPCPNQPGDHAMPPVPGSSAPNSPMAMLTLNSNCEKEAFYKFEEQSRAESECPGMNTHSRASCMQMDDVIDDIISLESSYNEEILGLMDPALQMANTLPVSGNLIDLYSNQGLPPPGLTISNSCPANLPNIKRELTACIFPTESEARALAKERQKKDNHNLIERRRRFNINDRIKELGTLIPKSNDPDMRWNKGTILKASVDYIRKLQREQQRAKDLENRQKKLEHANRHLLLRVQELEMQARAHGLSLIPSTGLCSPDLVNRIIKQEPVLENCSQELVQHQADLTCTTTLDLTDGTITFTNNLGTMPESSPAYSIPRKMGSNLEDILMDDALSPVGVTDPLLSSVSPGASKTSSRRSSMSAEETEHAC
# Procedure, shortened: (§4)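 Mel-Ab cells serum-starved 24 h, then given 50 µM for the indicated times up to 360 min. Whole-cell lysates run at 10 µg protein per lane by SDS-PAGE and blotted on PVDF. Probed with 1:1000 antibodies to phospho-ERK, phospho-Akt, MITF and tyrosinase; actin served as loading control.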
# Mel-Ab [12] = test: Induction of ERK activity in 24 hrs serum starved mouse Mel-Ab cells at 50 uM by Western blot analysis; format: cell-based; procedure, shortened: as §4
# Mel-Ab [13] = test: Cytotoxicity against mouse Mel-Ab cells at 1 to 100 uM after 24 hrs by crystal violet assay; format: functional, cell-based
# Procedure, shortened: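 Mel-Ab (spontaneously immortalized mouse melanocytes; DMEM, 10% FBS, 100 nM TPA, 1 nM CT, 37 °C, 5% CO2) exposed 24 h to 1, 10, 50, 100 µM. Crystal violet staining (0.1% in 10% ethanol, 5 min, room temperature), four water rinses, dye extracted with 95% ethanol, absorbance read at 590 nm.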
# Mel-Ab [14] = test: Induction of ERK activity in 24 hrs serum starved mouse Mel-Ab cells at 50 uM by Western blot analysis in presence of PD-98059; format: cell-based
compound,measurement,setting,value
CC1(C)Oc2cc3oc(=O)ccc3cc2C[C@@H]1OC(=O)/C=C/c1ccccc1,Activity,Mel-Ab [1],Active
same,Activity,Mel-Ab [2],Dose-dependent effect
same,Activity,Mel-Ab [3],inactive
same,Activity,Mel-Ab [4],Active
same,Activity,[5],Active
same,Activity,Mel-Ab [6],Active
same,Activity,[7],inactive
same,Activity,Mel-Ab [8],inactive
same,Activity,Mel-Ab [9],Active
same,Activity,Mel-Ab [10],inactive
same,Activity,[11],Active
same,Activity,Mel-Ab [12],Active
same,Activity,Mel-Ab [13],inactive
same,Activity,Mel-Ab [14],inactive
